Reference: ChEMBL document CHEMBL1123346, “Pyrimidinones. 3. N-substituted 6-phenylpyrimidinones and pyrimidinediones with diuretic/hypotensive and antiinflammatory activity” (J Med Chem, 1986)
Each block holds one compound with its values, some of them ahead of it.

Legend:
Rattus norvegicus [1] = assay: Blood pressure change in rats after oral administration of 50 mg/kg dose after 24 hours; type: functional
How it was run: (§1)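 Restrained female Sprague–Dawley rats with indwelling aortic cannulas exteriorized at the nape; direct arterial pressure via transducer, mean pressure by electrical integration of phasic pressure. Readings before and 4 and 24 h after oral dosing (carboxymethylcellulose suspension, 10 mL/kg). Value is change in mean arterial pressure, averaged over two animals.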

Rattus norvegicus [2] = assay: Blood pressure change in rats after oral administration of 50 mg/kg dose after 4 hours; type: functional; how it was run: as §1
Rattus norvegicus [3] = assay: Inhibition of RPAR administered perorally at 25 mg/kg dose; type: functional; settings: route oral
How it was run: (§2)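 Male Wistar rats (180-200 g), 5-10/group, dosed orally (water with Tween-80 suspension) 1 h before iv sensitization with 1 mg bovine serum albumin; 24-h fasted. 60 min later subplantar challenge with 200 µg anti-BSA in left hindpaw. Paw swelling by mercury displacement plethysmography at 2 h post-challenge.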

Rattus norvegicus [4] = assay: Inhibition of RPAR administered perorally at 100 mg/kg dose; type: functional; settings: route oral; how it was run: as §2
Rattus norvegicus [5] = assay: Inhibition of RPAR administered perorally at 50 mg/kg dose; type: functional; settings: route oral; how it was run: as §2
Rattus norvegicus [6] = species: Rattus norvegicus; assay: Diuretic activity in rats; type: functional, Urine
How it was run: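 Male rats (~160 g) fasted 24 h, water withheld 1.5 h, both withheld during test. Gavage 25 mL/kg 0.9% saline with 0.5% carboxymethylcellulose containing compound at 40 mg/kg; urine collected 5 h in metabolism cages. Two-stage test, T/C urine volume per stage; active if product of stage T/Cs ≥3.34.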

[7] = Sodium salt excretion in conscious rat at the dose of 30 mg/kg expressed as urinary excretion in treated rats/urinary excretion in control rats; type: ADME, organism-based, Urine; parameters: dose 30 mg/kg; settings: in vivo
How it was run: (§3)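 Male rats (~160 g) fasted 24 h, water withheld 1.5 h; oral gavage of compound (0.3-100 mg/kg) in 25 mL/kg saline with 0.5% carboxymethylcellulose; 5 h urine collection in metabolism cages. Urine volume, Na+ and K+ (flame photometry) expressed as treated/control excretion ratio.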

[8] = Sodium salt excretion in conscious rat at the dose of 3.0 mg/kg expressed as urinary excretion in treated rats/urinary excretion in control rats; type: ADME, organism-based, Urine; parameters: dose 3 mg/kg; settings: in vivo; how it was run: as §3
[9] = Sodium salt excretion in conscious rat at the dose of 10 mg/kg expressed as urinary excretion in treated rats/urinary excretion in control rats; type: ADME, organism-based, Urine; parameters: dose 10 mg/kg; settings: in vivo; how it was run: as §3
Rattus norvegicus [10] = assay: Compound was tested for urinary volume excretion in conscious rat at the dose of 1.0 mg/kg expressed as urinary excretion in treated rats/urinary excretion in control rats; type: ADME, organism-based, Urine; parameters: dose 1 mg/kg; settings: in vivo; how it was run: as §3
Rattus norvegicus [11] = assay: Compound was tested for urinary volume excretion in conscious rat at the dose of 100 mg/kg expressed as urinary excretion in treated rats/urinary excretion in control rats; type: ADME, organism-based, Urine; parameters: dose 100 mg/kg; settings: in vivo; how it was run: as §3
Rattus norvegicus [12] = assay: Compound was tested for urinary volume excretion in conscious rat at the dose of 3.0 mg/kg expressed as urinary excretion in treated rats/urinary excretion in control rats; type: ADME, organism-based, Urine; parameters: dose 3 mg/kg; settings: in vivo; how it was run: as §3
[13] = Sodium salt excretion in conscious rat at the dose of 100 mg/kg expressed as urinary excretion in treated rats/urinary excretion in control rats; type: ADME, organism-based, Urine; parameters: dose 100 mg/kg; settings: in vivo; how it was run: as §3
[14] = Potassium salt excretion in conscious rat at the dose of 10 mg/kg expressed as urinary excretion in treated rats/urinary excretion in control rats; type: ADME, organism-based, Urine; parameters: dose 10 mg/kg; settings: in vivo; how it was run: as §3
Rattus norvegicus [15] = assay: Compound was tested for urinary volume excretion in conscious rat at the dose of 30 mg/kg expressed as urinary excretion in treated rats/urinary excretion in control rats; type: ADME, organism-based, Urine; parameters: dose 30 mg/kg; settings: in vivo; how it was run: as §3
Rattus norvegicus [16] = assay: Compound was tested for urinary volume excretion in conscious rat at the dose of 10 mg/kg expressed as urinary excretion in treated rats/urinary excretion in control rats; type: ADME, organism-based, Urine; parameters: dose 10 mg/kg; settings: in vivo; how it was run: as §3
[17] = Potassium salt excretion in conscious rat at the dose of 100 mg/kg expressed as urinary excretion in treated rats/urinary excretion in control rats; type: ADME, organism-based, Urine; parameters: dose 100 mg/kg; settings: in vivo; how it was run: as §3
[18] = Sodium salt excretion in conscious rat at the dose of 0.3 mg/kg expressed as urinary excretion in treated rats/urinary excretion in control rats; type: ADME, organism-based, Urine; parameters: dose 0.3 mg/kg; settings: in vivo; how it was run: as §3
[19] = Potassium salt excretion in conscious rat at the dose of 0.3 mg/kg expressed as urinary excretion in treated rats/urinary excretion in control rats; type: ADME, organism-based, Urine; parameters: dose 0.3 mg/kg; settings: in vivo; how it was run: as §3
Rattus norvegicus [20] = assay: Compound was tested for urinary volume excretion in conscious rat at the dose of 0.3 mg/kg expressed as urinary excretion in treated rats/urinary excretion in control rats; type: ADME, organism-based, Urine; parameters: dose 0.3 mg/kg; settings: in vivo; how it was run: as §3
[21] = Potassium salt excretion in conscious rat at the dose of 1.0 mg/kg expressed as urinary excretion in treated rats/urinary excretion in control rats; type: ADME, organism-based, Urine; parameters: dose 1 mg/kg; settings: in vivo; how it was run: as §3
[22] = Potassium salt excretion in conscious rat at the dose of 30 mg/kg expressed as urinary excretion in treated rats/urinary excretion in control rats; type: ADME, organism-based, Urine; parameters: dose 30 mg/kg; settings: in vivo; how it was run: as §3
[23] = Potassium salt excretion in conscious rat at the dose of 3.0 mg/kg expressed as urinary excretion in treated rats/urinary excretion in control rats; type: ADME, organism-based, Urine; parameters: dose 3 mg/kg; settings: in vivo; how it was run: as §3
[24] = Sodium salt excretion in conscious rat at the dose of 1.0 mg/kg expressed as urinary excretion in treated rats/urinary excretion in control rats; type: ADME, organism-based, Urine; parameters: dose 1 mg/kg; settings: in vivo; how it was run: as §3
Rattus norvegicus [25] = assay: Compound was tested for blood pressure change in rats after oral administration of 50 mg/kg dose after 4 hours; type: functional; how it was run: as §1
Rattus norvegicus [26] = assay: Compound was tested for blood pressure change in rats after oral administration of 50 mg/kg dose after 24 hours; type: functional; how it was run: as §1

SMILES: Nc1nc(=O)c(Br)c(-c2ccccc2)n1O
MABP change (Rattus norvegicus [1]): -1 mmHg
MABP change (Rattus norvegicus [2]): 6 mmHg

SMILES: Cn1c(=O)[nH]c(-c2ccccc2)c(Br)c1=O
MABP change (Rattus norvegicus [1]): 6 mmHg
MABP change (Rattus norvegicus [2]): -1 mmHg

SMILES: Cn1c(=O)cc(-c2ccccc2)[nH]c1=O
MABP change (Rattus norvegicus [1]): 6 mmHg
MABP change (Rattus norvegicus [2]): 0 mmHg

SMILES: N=C(N)Nc1nc(O)c(Br)c(-c2ccccc2)n1
MABP change (Rattus norvegicus [1]): -1 mmHg
MABP change (Rattus norvegicus [2]): -2 mmHg

SMILES: Cn1c(-c2ccccc2)c(I)c(=O)[nH]c1=O
inhibition in vivo at 25 mg/kg (Rattus norvegicus [3]): 33%
inhibition in vivo at 100 mg/kg (Rattus norvegicus [4]): 73%
MABP change (Rattus norvegicus [1]): -1 mmHg
MABP change (Rattus norvegicus [2]): 15 mmHg
inhibition in vivo at 50 mg/kg (Rattus norvegicus [5]): 44%

SMILES: Nc1nc(O)c(I)c(-c2ccccc2)n1
inhibition in vivo at 100 mg/kg (Rattus norvegicus [4]): 8%
MABP change (Rattus norvegicus [1]): -12 mmHg
MABP change (Rattus norvegicus [2]): -7 mmHg
inhibition in vivo at 50 mg/kg (Rattus norvegicus [5]): 3%

SMILES: C=CCn1c(N)nc(-c2ccccc2)c(I)c1=O
Diuretic activity (Rattus norvegicus [6]): 5.09
MABP change (Rattus norvegicus [1]): -10 mmHg
MABP change (Rattus norvegicus [2]): -6 mmHg

Na+ excretion [7]: 1.4
Na+ excretion [8]: 1
Na+ excretion [9]: 1.2
Urinary volume (Rattus norvegicus [10]): 1
Urinary volume (Rattus norvegicus [11]): 2.1
Urinary volume (Rattus norvegicus [12]): 1.1
Na+ excretion [13]: 1.9
K+ excretion [14]: 0.9
Urinary volume (Rattus norvegicus [15]): 1.5
Urinary volume (Rattus norvegicus [16]): 1.2
K+ excretion [17]: 1.8
Na+ excretion [18]: 1.2
K+ excretion [19]: 1
Urinary volume (Rattus norvegicus [20]): 0.9
K+ excretion [21]: 1
K+ excretion [22]: 1.2
K+ excretion [23]: 1
Na+ excretion [24]: 1.2
SMILES: Oc1nc(O)c(Br)c(-c2ccccc2)n1
Diuretic activity (Rattus norvegicus [6]): 3.53
inhibition in vivo at 100 mg/kg (Rattus norvegicus [4]): 58%
MABP change (Rattus norvegicus [1]): 5 mmHg
MABP change (Rattus norvegicus [2]): 6 mmHg
inhibition in vivo at 50 mg/kg (Rattus norvegicus [5]): 46%

Na+ excretion [7]: 2.4
Na+ excretion [8]: 2.1
Na+ excretion [9]: 2.4
Urinary volume (Rattus norvegicus [10]): 2.3
Urinary volume (Rattus norvegicus [11]): 2.7
Urinary volume (Rattus norvegicus [12]): 2.2
Na+ excretion [13]: 2.5
K+ excretion [14]: 1.5
Urinary volume (Rattus norvegicus [15]): 2.6
Urinary volume (Rattus norvegicus [16]): 2.4
K+ excretion [17]: 1.7
Na+ excretion [18]: 1.7
K+ excretion [19]: 1.2
Urinary volume (Rattus norvegicus [20]): 1.9
K+ excretion [21]: 1.6
K+ excretion [22]: 1.5
K+ excretion [23]: 1.6
Na+ excretion [24]: 2
SMILES: NS(=O)(=O)c1cc2c(cc1Cl)NCNS2(=O)=O [HYDROCHLOROTHIAZIDE]
Diuretic activity (Rattus norvegicus [6]): 7.18
MABP change (Rattus norvegicus [25]): 0 mmHg
MABP change (Rattus norvegicus [26]): 2 mmHg

SMILES: Cn1c(-c2ccccc2)c(Br)c(=O)n(C)c1=O
inhibition in vivo at 100 mg/kg (Rattus norvegicus [4]): 59%
inhibition in vivo at 50 mg/kg (Rattus norvegicus [5]): 36%

SMILES: CN(C)c1nc(O)c(I)c(-c2ccccc2)n1
MABP change (Rattus norvegicus [1]): 2 mmHg
MABP change (Rattus norvegicus [2]): 1 mmHg

SMILES: Oc1nc(O)c(I)c(-c2ccccc2)n1
Diuretic activity (Rattus norvegicus [6]): 5.43
inhibition in vivo at 100 mg/kg (Rattus norvegicus [4]): 48%
MABP change (Rattus norvegicus [1]): 11 mmHg
MABP change (Rattus norvegicus [2]): 7 mmHg
inhibition in vivo at 50 mg/kg (Rattus norvegicus [5]): 41%

SMILES: CC(=O)Nc1nc(O)c(Br)c(-c2ccccc2)n1
MABP change (Rattus norvegicus [1]): 1 mmHg
MABP change (Rattus norvegicus [2]): 4 mmHg
